Measurements: ChEMBL document CHEMBL1135165, “Pyrrolidine-5,5-trans-lactams as novel mechanism-based inhibitors of human cytomegalovirus protease. Part 3: potency and plasma stability” (Bioorg Med Chem Lett, 2002)

What was measured:
[1] = Half life in human plasma was reported; type: ADME, cell-free
[2] = target: T1, Capsid scaffolding protein (Human cytomegalovirus (strain AD169) (HHV-5) (Human herpesvirus 5), UniProt P16753); experiment: Tested in vitro for inhibitory activity against Protease; set-up: species or system Human betaherpesvirus 5
T1 sequence (P16753 whole entry): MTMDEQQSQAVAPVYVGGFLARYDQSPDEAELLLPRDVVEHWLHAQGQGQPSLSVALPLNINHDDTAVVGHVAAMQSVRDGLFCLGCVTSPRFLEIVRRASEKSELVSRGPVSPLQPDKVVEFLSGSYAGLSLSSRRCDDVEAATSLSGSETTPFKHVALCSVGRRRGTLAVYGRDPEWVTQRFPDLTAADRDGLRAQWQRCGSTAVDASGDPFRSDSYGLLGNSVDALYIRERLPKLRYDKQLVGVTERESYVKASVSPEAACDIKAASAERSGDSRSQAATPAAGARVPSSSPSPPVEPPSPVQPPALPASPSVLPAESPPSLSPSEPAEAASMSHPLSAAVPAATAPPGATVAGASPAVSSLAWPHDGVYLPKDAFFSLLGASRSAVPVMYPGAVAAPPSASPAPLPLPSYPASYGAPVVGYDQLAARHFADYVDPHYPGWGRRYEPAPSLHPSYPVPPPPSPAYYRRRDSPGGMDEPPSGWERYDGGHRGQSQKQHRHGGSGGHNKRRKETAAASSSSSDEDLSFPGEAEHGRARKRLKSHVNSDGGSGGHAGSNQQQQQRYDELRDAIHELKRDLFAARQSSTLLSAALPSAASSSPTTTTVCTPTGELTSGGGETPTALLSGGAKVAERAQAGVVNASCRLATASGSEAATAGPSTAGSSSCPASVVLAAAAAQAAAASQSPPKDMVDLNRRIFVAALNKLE
Procedure, shortened: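 Human cytomegalovirus protease inhibition was measured in a p-nitroanilide (pNA) chromogenic substrate assay. Values are reported as IC50 in μM, with Ki also given for some compounds.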

Row | SMILES | half-life [1] | IC50 [2]
1 | CC1CC1C(=O)N1C(=O)[C@@H](C)[C@@H]2[C@@H]1CCN2C(=O)[C@@H]1CCCN1S(=O)(=O)c1cccc2c(N(C)C)cccc12 (stereo partly drawn) | 2.5 h | 1.4 µM
2 | C[C@@H]1C(=O)N(C(=O)C2C(C)(C)C2(C)C)[C@H]2CCN(C(=O)OCc3ccccc3)[C@H]12 | 33 h | > 500 µM
3 | C[C@@H]1[C@H](C)[C@@H]1C(=O)N1C(=O)[C@@H](C)[C@@H]2[C@@H]1CCN2C(=O)OCc1ccccc1 | 9.8 h | 72 µM
4 | COC(=O)N1C(=O)[C@@H](C)[C@@H]2[C@@H]1CCN2C(=O)OCc1ccccc1 | 0.833 h | 148 µM
5 | C[C@@H]1C(=O)N(C(=O)C(C)(C)C)[C@H]2CCN(C(=O)OCc3ccccc3)[C@H]12 | 3.7 h | > 500 µM
6 | C[C@@H]1C(=O)N(C(=O)C2CC2)[C@H]2CCN(C(=O)[C@@H]3CCCN3S(=O)(=O)c3cccc4c(N(C)C)cccc34)[C@H]12 | 5 h | –
7 | CNC(=O)N1C(=O)[C@@H](C)[C@@H]2[C@@H]1CCN2C(=O)OCc1ccccc1 | > 24 h | > 500 µM
8 | CC1CC1C(=O)N1C(=O)[C@@H](C)[C@@H]2[C@@H]1CCN2C(=O)OCc1ccccc1 (stereo partly drawn) | 2.6 h | 16 µM
9 | C[C@@H]1C(=O)N(S(C)(=O)=O)[C@H]2CCN(C(=O)OCc3ccccc3)[C@H]12 | < 0.0833 h | ~500 µM
10 | C[C@@H]1C(=O)N(C(=O)NCc2ccccc2)[C@H]2CCN(C(=O)[C@@H]3CCCN3S(=O)(=O)c3cccc4c(N(C)C)cccc34)[C@H]12 | > 33 h | 6.6 µM
11 | C[C@@H]1C(=O)N(C(=O)C2CC2)[C@H]2CCN(C(=O)OCc3ccccc3)[C@H]12 | 1.4 h | 9 µM
12 | C[C@@H]1C(=O)N(c2nccs2)[C@H]2CCN(C(=O)[C@@H]3CCCN3S(=O)(=O)c3cccc4c(N(C)C)cccc34)[C@H]12 | > 50 h | 2.1 µM
13 | CC(=O)N1C(=O)[C@@H](C)[C@@H]2[C@@H]1CCN2C(=O)OCc1ccccc1 | 0.9 h | –
14 | C[C@@H]1C(=O)N(C(=O)NCc2ccccc2)[C@H]2CCN(C(=O)OCc3ccccc3)[C@H]12 | 12 h | 250 µM
15 | CC(=O)N1C(=O)C(C)(C)[C@@H]2[C@@H]1CCN2C(=O)OCc1ccccc1 | 6.5 h | > 500 µM
16 | C[C@@H]1C(=O)N(C(=O)C2C(C)(C)C2(C)C)[C@H]2CCN(C(=O)[C@@H]3CCCN3S(=O)(=O)c3cccc4c(N(C)C)cccc34)[C@H]12 | > 24 h | > 100 µM
17 | CNC(=O)N1C(=O)[C@@H](C)[C@@H]2[C@@H]1CCN2C(=O)[C@@H]1CCCN1S(=O)(=O)c1cccc2c(N(C)C)cccc12 | 12 h | 22 µM
18 | COP(=O)(OC)N1C(=O)[C@@H](C)[C@@H]2[C@@H]1CCN2C(=O)OCc1ccccc1 | > 24 h | > 500 µM
19 | C[C@@H]1C(=O)N(c2ccc([N+](=O)[O-])cc2)[C@H]2CCN(C(=O)[C@@H]3CCCN3S(=O)(=O)c3cccc4c(N(C)C)cccc34)[C@H]12 | – | 41 µM
20 | C[C@@H]1C(=O)N(c2nccs2)[C@H]2CCN(C(=O)OCc3ccccc3)[C@H]12 | 44 h | ~500 µM
21 | C[C@@H]1C(=O)N(c2ccc([N+](=O)[O-])cc2)[C@H]2CCN(C(=O)OCc3ccccc3)[C@H]12 | 40 h | ~500 µM
22 | C[C@@H]1[C@H](C)[C@@H]1C(=O)N1C(=O)[C@@H](C)[C@@H]2[C@@H]1CCN2C(=O)[C@@H]1CCCN1S(=O)(=O)c1cccc2c(N(C)C)cccc12 | 20 h | 5.1 µM
23 | C[C@@H]1C(=O)N(c2ccc([N+](=O)[O-])cc2[N+](=O)[O-])[C@H]2CCN(C(=O)OCc3ccccc3)[C@H]12 | > 24 h | ~500 µM
